# Target: T1, Tyrosine-protein phosphatase non-receptor type 6 (Homo sapiens, UniProt P29350)
# Assay: Inhibition of human GST-tagged SHP1 (244 to 570 residues) expressed in Escherichia coli BL21-CondenPlus (DE3) using pNNP as substrate
# T1 sequence (P29350 whole entry, the tested form may be a part): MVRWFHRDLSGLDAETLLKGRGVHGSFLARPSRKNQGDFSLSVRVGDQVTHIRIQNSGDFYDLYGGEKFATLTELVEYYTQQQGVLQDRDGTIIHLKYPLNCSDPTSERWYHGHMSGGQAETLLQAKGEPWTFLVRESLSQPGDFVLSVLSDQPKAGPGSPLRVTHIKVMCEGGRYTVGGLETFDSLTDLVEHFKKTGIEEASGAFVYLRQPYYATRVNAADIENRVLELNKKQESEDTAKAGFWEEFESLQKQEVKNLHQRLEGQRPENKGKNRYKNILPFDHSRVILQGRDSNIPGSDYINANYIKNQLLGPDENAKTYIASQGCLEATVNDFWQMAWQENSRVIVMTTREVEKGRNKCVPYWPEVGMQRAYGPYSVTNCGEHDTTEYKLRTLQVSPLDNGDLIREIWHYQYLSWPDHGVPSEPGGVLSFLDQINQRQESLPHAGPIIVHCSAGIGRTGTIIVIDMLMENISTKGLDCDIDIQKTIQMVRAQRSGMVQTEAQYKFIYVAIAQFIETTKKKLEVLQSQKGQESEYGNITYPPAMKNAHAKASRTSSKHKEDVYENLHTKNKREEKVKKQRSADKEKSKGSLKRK
row,SMILES,IC50 [nM]
1,CCOc1cc(NS(C)(=O)=O)c(OCC)cc1CNC(=O)Nc1ccc(OCC)c(C(=O)Nc2ccc(C)cc2)c1,2940
2,CCCNC(=O)c1cc(NC(=O)NCc2cc(OCC)c(NS(C)(=O)=O)cc2OCC)ccc1OCC,8630

# Results, then the compound that gave them:
row,IC50 [nM],SMILES
1,3450,CCCOc1ccc(NC(=O)NCc2cc(OCC)c(NS(C)(=O)=O)cc2OCC)cc1C(=O)OC
2,850,CCOc1cc(NS(C)(=O)=O)c(OCC)cc1CNC(=O)Nc1ccc(OCC)c(C(=O)Nc2ccc(OC)c(OC)c2)c1
3,1090,CCOc1cc(NS(C)(=O)=O)c(OCC)cc1CNC(=O)Nc1ccc(OCC)c(C(=O)OC)c1

# Target: T2, Tyrosine-protein phosphatase non-receptor type 1 (Homo sapiens) (UniProt P18031)
# T2 sequence (whole entry): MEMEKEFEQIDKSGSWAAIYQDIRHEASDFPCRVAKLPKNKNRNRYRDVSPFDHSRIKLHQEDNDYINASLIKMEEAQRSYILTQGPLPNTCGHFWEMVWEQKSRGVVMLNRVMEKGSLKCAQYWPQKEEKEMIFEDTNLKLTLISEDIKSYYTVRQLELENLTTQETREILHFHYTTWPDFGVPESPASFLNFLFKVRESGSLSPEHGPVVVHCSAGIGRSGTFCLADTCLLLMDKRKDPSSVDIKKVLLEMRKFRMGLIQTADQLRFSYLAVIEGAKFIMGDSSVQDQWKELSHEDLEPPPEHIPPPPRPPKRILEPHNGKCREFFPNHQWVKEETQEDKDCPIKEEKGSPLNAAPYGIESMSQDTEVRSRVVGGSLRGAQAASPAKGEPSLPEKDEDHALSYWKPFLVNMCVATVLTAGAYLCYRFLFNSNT
# Assay: Inhibition of recombinant human PTP1B at 25 uM using pNNP as substrate after 30 mins relative to control
# In short: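 Recombinant PTP1B, 30 nM, with 2 mM pNPP, 1 mM dithiothreitol and 1 mM EDTA at pH 6.5. Compounds delivered from DMSO. Incubated 30 min at 37 °C, stopped with 2.5 M NaOH, pNP read at 405 nm.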
row,inhibition [%],SMILES
1,< 50,CCOc1cc(NS(C)(=O)=O)c(OCC)cc1CNC(=O)Nc1ccc(OCC)c(C(=O)Nc2ccccc2)c1
2,< 50,CCOc1cc(NS(C)(=O)=O)c(OCC)cc1CNC(=O)Nc1ccc(OCC)c(C(=O)Nc2ccc(OC)cc2)c1

# Species: Homo sapiens
# Assay: Selective ratio of IC50 for human TCPTP to IC50 for recombinant human PTP1B
# In short: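 Ratio of TCPTP IC50 to PTP1B IC50. Both measured with the same pNPP assay: 2 mM pNPP, pH 6.5 with DTT and EDTA, 30 min at 37 °C, NaOH stop, A405, logit-derived IC50.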
row,SMILES,Ratio IC50
1,CCOc1cc(NS(C)(=O)=O)c(OCC)cc1CNC(=O)Nc1ccc(OCC)c(C(=O)Nc2ccc(C)cc2)c1,4.1
2,CCCNC(=O)c1cc(NC(=O)NCc2cc(OCC)c(NS(C)(=O)=O)cc2OCC)ccc1OCC,10.9

# Continued, values first:
row,Ratio IC50,SMILES
1,45.9,CCOc1cc(NS(C)(=O)=O)c(OCC)cc1CNC(=O)Nc1ccc(OCC)c(C(=O)NC)c1
2,17.3,CCCOc1ccc(NC(=O)NCc2cc(OCC)c(NS(C)(=O)=O)cc2OCC)cc1C(=O)OC
3,5.9,CCOc1cc(NS(C)(=O)=O)c(OCC)cc1CNC(=O)Nc1ccc(OCC)c(C(=O)Nc2ccc(OC)c(OC)c2)c1
4,36,CCOc1cc(NS(C)(=O)=O)c(OCC)cc1CNC(=O)Nc1ccc(OCC)c(C(=O)OC)c1

# Tested on: L6
# Assay: Antidiabetic activity in rat L6 cells assessed as increase in insulin-stimulated 2-NBDG uptake at 10 uM after 30 mins by fluorescent assay relative to control
# Type: functional
# In short: (§1)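 Differentiated L6 myotubes rinsed with warm PBS, serum-starved (serum-free DMEM 3 h, 37 °C; figure legend says 2 h), then exposed to compound at […] for 4 h. Insulin 10 nM for 10 min at 37 °C in Krebs-Ringer phosphate buffer pH 7.4, then 2-NBDG added. Uptake read after 30 min by fluorescence at ex 485/em 535 nm. Background from cells with drug but no 2-NBDG. n = 3, mean ± SEM.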
row,SMILES,Activity [%]
1,CCOc1cc(NS(C)(=O)=O)c(OCC)cc1CNC(=O)Nc1ccc(OCC)c(C(=O)Nc2ccc(OC)c(OC)c2)c1,25.8
2,CCOc1cc(NS(C)(=O)=O)c(OCC)cc1CNC(=O)Nc1ccc(OCC)c(C(=O)OC)c1,22.9

# Target: T1, Tyrosine-protein phosphatase non-receptor type 6
# Assay: Inhibition of human GST-tagged SHP1 (244 to 570 residues) expressed in Escherichia coli BL21-CondenPlus (DE3) at 25 uM using pNNP as substrate relative to control
row,inhibition [%],SMILES
1,< 50,CCOc1cc(NS(C)(=O)=O)c(OCC)cc1CNC(=O)Nc1ccc(OCC)c(C(=O)NC)c1

# Tested on: L6
# Assay: Antidiabetic activity in rat L6 cells assessed as increase in insulin-stimulated 2-NBDG uptake at 0.5 uM after 30 mins by fluorescent assay relative to control
# Type: functional
# In short: as §1
row,SMILES,Activity [%]
1,CCOc1cc(NS(C)(=O)=O)c(OCC)cc1CNC(=O)Nc1ccc(OCC)c(C(=O)Nc2ccc(OC)c(OC)c2)c1,6.6
2,CCOc1cc(NS(C)(=O)=O)c(OCC)cc1CNC(=O)Nc1ccc(OCC)c(C(=O)OC)c1,16.2

# Target: T3, Tyrosine-protein phosphatase non-receptor type 2 (Homo sapiens, UniProt P17706)
# T3 sequence (P17706 whole entry): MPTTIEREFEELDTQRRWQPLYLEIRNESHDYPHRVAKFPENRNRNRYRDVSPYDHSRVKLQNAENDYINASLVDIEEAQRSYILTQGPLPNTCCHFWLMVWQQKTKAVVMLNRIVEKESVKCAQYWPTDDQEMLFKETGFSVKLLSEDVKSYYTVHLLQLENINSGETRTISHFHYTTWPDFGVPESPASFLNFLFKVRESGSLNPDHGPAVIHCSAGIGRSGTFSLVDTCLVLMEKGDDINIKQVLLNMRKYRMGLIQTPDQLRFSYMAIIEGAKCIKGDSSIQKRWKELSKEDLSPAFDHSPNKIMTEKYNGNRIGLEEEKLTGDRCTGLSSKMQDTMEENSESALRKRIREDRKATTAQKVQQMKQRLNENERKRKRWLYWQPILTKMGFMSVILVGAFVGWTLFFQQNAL
# Assay: Inhibition of human TCPTP using pNNP as substrate after 30 mins
row,SMILES,IC50 [nM]
1,CCOc1cc(NS(C)(=O)=O)c(OCC)cc1CNC(=O)Nc1ccc(OCC)c(C(=O)Nc2ccc(C)cc2)c1,870
2,CCCNC(=O)c1cc(NC(=O)NCc2cc(OCC)c(NS(C)(=O)=O)cc2OCC)ccc1OCC,2020

# The remaining lines, values ahead:
row,IC50 [nM],SMILES
1,7620,CCOc1cc(NS(C)(=O)=O)c(OCC)cc1CNC(=O)Nc1ccc(OCC)c(C(=O)NC)c1
2,1180,CCCOc1ccc(NC(=O)NCc2cc(OCC)c(NS(C)(=O)=O)cc2OCC)cc1C(=O)OC
3,390,CCOc1cc(NS(C)(=O)=O)c(OCC)cc1CNC(=O)Nc1ccc(OCC)c(C(=O)Nc2ccc(OC)c(OC)c2)c1
4,670,CCOc1cc(NS(C)(=O)=O)c(OCC)cc1CNC(=O)Nc1ccc(OCC)c(C(=O)OC)c1

# Target: T4, Receptor-type tyrosine-protein phosphatase F (Homo sapiens, UniProt P10586)
# T4 sequence (P10586 whole entry, the tested form may be a part): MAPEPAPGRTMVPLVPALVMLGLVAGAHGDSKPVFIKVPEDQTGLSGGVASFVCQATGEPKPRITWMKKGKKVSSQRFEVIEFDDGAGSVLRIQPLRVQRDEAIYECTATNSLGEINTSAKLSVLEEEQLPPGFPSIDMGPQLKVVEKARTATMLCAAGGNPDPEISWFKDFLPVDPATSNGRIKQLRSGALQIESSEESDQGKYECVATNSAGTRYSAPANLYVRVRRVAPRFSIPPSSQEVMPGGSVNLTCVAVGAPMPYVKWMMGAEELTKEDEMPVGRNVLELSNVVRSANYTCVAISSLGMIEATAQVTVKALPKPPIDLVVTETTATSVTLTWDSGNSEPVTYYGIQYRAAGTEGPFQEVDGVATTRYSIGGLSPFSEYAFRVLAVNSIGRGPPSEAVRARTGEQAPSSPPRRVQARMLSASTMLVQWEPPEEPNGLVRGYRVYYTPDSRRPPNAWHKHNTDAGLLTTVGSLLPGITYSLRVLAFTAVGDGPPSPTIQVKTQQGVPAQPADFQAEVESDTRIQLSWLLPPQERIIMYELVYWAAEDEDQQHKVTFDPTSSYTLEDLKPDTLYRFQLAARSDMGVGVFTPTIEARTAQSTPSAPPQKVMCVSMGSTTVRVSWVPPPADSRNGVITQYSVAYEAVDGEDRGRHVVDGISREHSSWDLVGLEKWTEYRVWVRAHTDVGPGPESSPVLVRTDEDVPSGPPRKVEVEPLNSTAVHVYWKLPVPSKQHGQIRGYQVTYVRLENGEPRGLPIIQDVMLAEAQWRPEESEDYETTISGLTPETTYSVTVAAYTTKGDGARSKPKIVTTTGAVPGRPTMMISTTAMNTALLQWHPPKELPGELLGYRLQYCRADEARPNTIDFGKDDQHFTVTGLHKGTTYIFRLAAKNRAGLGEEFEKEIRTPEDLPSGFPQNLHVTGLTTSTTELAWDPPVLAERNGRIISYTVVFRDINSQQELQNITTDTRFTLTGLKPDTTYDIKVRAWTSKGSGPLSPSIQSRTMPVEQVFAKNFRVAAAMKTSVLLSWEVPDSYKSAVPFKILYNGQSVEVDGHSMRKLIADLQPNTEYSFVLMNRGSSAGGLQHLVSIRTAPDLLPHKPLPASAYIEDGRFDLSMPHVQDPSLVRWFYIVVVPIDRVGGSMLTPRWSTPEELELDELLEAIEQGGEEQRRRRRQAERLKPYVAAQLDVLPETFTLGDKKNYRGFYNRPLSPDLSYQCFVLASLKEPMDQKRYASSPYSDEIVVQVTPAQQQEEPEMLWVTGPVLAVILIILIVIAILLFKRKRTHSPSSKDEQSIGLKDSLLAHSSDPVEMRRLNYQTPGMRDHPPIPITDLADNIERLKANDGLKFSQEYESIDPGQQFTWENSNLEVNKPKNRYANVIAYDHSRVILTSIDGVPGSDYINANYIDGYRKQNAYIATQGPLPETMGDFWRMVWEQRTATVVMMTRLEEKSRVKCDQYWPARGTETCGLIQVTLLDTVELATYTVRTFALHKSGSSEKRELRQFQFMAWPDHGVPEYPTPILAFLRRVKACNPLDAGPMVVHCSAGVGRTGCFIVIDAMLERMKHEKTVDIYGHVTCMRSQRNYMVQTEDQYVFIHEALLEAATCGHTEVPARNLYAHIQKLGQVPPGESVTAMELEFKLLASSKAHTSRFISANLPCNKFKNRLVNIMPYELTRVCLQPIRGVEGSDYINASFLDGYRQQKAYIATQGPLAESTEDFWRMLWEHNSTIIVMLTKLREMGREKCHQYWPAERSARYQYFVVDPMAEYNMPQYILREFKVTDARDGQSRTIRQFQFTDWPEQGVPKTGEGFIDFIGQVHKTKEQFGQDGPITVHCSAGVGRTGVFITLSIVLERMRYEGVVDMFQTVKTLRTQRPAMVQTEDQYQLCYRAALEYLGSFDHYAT
# Assay: Inhibition of human GST-tagged LAR D1 (1275 to 1613 residues) expressed in Escherichia coli BL21-CondenPlus (DE3) using pNNP as substrate
row,IC50 [nM],SMILES
1,7340,CCOc1cc(NS(C)(=O)=O)c(OCC)cc1CNC(=O)Nc1ccc(OCC)c(C(=O)Nc2ccc(OC)c(OC)c2)c1
2,6950,CCOc1cc(NS(C)(=O)=O)c(OCC)cc1CNC(=O)Nc1ccc(OCC)c(C(=O)Nc2ccc(C)cc2)c1
3,5360,CCOc1cc(NS(C)(=O)=O)c(OCC)cc1CNC(=O)Nc1ccc(OCC)c(C(=O)OC)c1

# Target: T5, Tyrosine-protein phosphatase non-receptor type 11 (Homo sapiens) (UniProt Q06124)
# T5 sequence (whole entry): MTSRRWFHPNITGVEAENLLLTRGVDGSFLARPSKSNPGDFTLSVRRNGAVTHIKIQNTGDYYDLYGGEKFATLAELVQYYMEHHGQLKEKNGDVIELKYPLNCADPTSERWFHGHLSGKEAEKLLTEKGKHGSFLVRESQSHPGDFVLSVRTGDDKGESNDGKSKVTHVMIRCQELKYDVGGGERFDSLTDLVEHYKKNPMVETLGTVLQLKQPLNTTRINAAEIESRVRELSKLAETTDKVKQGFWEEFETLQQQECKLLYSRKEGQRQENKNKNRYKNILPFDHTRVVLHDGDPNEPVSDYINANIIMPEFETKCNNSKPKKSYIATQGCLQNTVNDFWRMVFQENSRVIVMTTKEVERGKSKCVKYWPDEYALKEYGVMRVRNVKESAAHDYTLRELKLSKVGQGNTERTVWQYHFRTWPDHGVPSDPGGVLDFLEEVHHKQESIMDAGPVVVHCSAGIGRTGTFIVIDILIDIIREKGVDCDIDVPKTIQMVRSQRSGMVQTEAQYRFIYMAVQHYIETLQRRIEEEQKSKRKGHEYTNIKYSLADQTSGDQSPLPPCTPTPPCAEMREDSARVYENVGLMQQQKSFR
# Assay: Inhibition of human GST-tagged SHP2 ([…] residues) expressed in Escherichia coli BL21-CondenPlus (DE3) at 25 uM using pNNP as substrate relative to control
row,inhibition [%],SMILES
1,< 50,CCOc1cc(NS(C)(=O)=O)c(OCC)cc1CNC(=O)Nc1ccc(OCC)c(C(=O)Nc2ccc(C)cc2)c1
2,< 50,CCOc1cc(NS(C)(=O)=O)c(OCC)cc1CNC(=O)Nc1ccc(OCC)c(C(=O)NC)c1
3,< 50,CCCNC(=O)c1cc(NC(=O)NCc2cc(OCC)c(NS(C)(=O)=O)cc2OCC)ccc1OCC

# Target: T6, Tyrosine-protein phosphatase non-receptor type 1 (Homo sapiens, UniProt P18031)
# T6 sequence (P18031 whole entry): T2 sequence (whole entry)
# Assay: Inhibition of recombinant human PTP1B using pNNP as substrate after 30 mins
row,SMILES,IC50 [nM]
1,CCOc1cc(NS(C)(=O)=O)c(OCC)cc1CNC(=O)Nc1ccc(OCC)c(C(=O)Nc2cccc(OC)c2)c1,981
2,CCOc1cc(NS(C)(=O)=O)c(OCC)cc1CNC(=O)Nc1ccc(OCC)c(C(=O)Nc2ccc(C)cc2)c1,209
3,CCCCOc1ccc(NC(=O)NCc2cc(OCC)c(NS(C)(=O)=O)cc2OCC)cc1C(=O)OC,711
4,CCCNC(=O)c1cc(NC(=O)NCc2cc(OCC)c(NS(C)(=O)=O)cc2OCC)ccc1OCC,184

# More lines, now with the values ahead:
row,IC50 [nM],SMILES
1,169,CCNC(=O)c1cc(NC(=O)NCc2cc(OCC)c(NS(C)(=O)=O)cc2OCC)ccc1OCC
2,166,CCOc1cc(NS(C)(=O)=O)c(OCC)cc1CNC(=O)Nc1ccc(OCC)c(C(=O)NC)c1
3,68.2,CCCOc1ccc(NC(=O)NCc2cc(OCC)c(NS(C)(=O)=O)cc2OCC)cc1C(=O)OC
4,66.2,CCOc1cc(NS(C)(=O)=O)c(OCC)cc1CNC(=O)Nc1ccc(OCC)c(C(=O)Nc2ccc(OC)c(OC)c2)c1
5,18.6,CCOc1cc(NS(C)(=O)=O)c(OCC)cc1CNC(=O)Nc1ccc(OCC)c(C(=O)OC)c1

# Target: T4, Receptor-type tyrosine-protein phosphatase F
# Assay: Inhibition of human GST-tagged LAR D1 (1275 to 1613 residues) expressed in Escherichia coli BL21-CondenPlus (DE3) at 25 uM using pNNP as substrate relative to control
row,inhibition [%],SMILES
1,< 50,CCOc1cc(NS(C)(=O)=O)c(OCC)cc1CNC(=O)Nc1ccc(OCC)c(C(=O)NC)c1
2,< 50,CCCNC(=O)c1cc(NC(=O)NCc2cc(OCC)c(NS(C)(=O)=O)cc2OCC)ccc1OCC
3,< 50,CCCOc1ccc(NC(=O)NCc2cc(OCC)c(NS(C)(=O)=O)cc2OCC)cc1C(=O)OC

# Target: T7, Tyrosine-protein phosphatase non-receptor type 11 (Homo sapiens, UniProt Q06124)
# T7 sequence (Q06124 whole entry): T5 sequence (whole entry)
# Assay: Inhibition of human GST-tagged SHP2 ([…] residues) expressed in Escherichia coli BL21-CondenPlus (DE3) using pNNP as substrate
row,IC50 [nM],SMILES
1,1590,CCOc1cc(NS(C)(=O)=O)c(OCC)cc1CNC(=O)Nc1ccc(OCC)c(C(=O)Nc2ccc(OC)c(OC)c2)c1
2,910,CCOc1cc(NS(C)(=O)=O)c(OCC)cc1CNC(=O)Nc1ccc(OCC)c(C(=O)OC)c1
3,7760,CCCOc1ccc(NC(=O)NCc2cc(OCC)c(NS(C)(=O)=O)cc2OCC)cc1C(=O)OC

# Tested on: L6
# Assay: Antidiabetic activity in rat L6 cells assessed as increase in insulin-stimulated 2-NBDG uptake at 2.5 uM after 30 mins by fluorescent assay relative to control
# Type: functional
# In short: as §1
row,SMILES,Activity [%]
1,CCOc1cc(NS(C)(=O)=O)c(OCC)cc1CNC(=O)Nc1ccc(OCC)c(C(=O)Nc2ccc(OC)c(OC)c2)c1,18.7
2,CCOc1cc(NS(C)(=O)=O)c(OCC)cc1CNC(=O)Nc1ccc(OCC)c(C(=O)OC)c1,22.4

# Reference: ChEMBL document CHEMBL4145460, “Discovery of novel high potent and cellular active ADC type PTP1B inhibitors with selectivity over TC-PTP via modification interacting with C site” (Eur J Med Chem, 2018)
